Test results: ChEMBL document CHEMBL4425094, “Novel Benzo[a]quinolizidine Analogs Induce Cancer Cell Death through Paraptosis and Apoptosis” (J Med Chem, 2016)

Columns and labels:
RWPE-1 = experiment: Cytotoxicity against human RWPE1 cells assessed as cell growth inhibition after 24 hrs by MTT assay; type: cell-based; conditions: RWPE-1, 24 h
Method in brief: (§1)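 Cells seeded 24 h in RPMI 1640 + 10% FBS. RWPE-1 was kept in K-SFM with bovine pituitary extract and EGF. Cells then exposed to compounds for 24 h at 37 °C, 5% CO2, with DMSO vehicle and docetaxel as positive control. MTT added for 4 h, absorbance read at 570 nm. Triplicate runs, IC50 reported as mean of three experiments.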

K562 = experiment: Cytotoxicity against human K562 cells assessed as cell growth inhibition after 24 hrs by MTT assay; type: functional, cell-based; conditions: K562, 24 h; method in brief: as §1
MCF7 = experiment: Cytotoxicity against human MCF7 cells assessed as cell growth inhibition after 24 hrs by MTT assay; type: functional, cell-based; conditions: MCF7, 24 h; method in brief: as §1
DU-145 = experiment: Cytotoxicity against human DU145 cells assessed as cell growth inhibition after 24 hrs by MTT assay; type: functional, cell-based; conditions: DU-145, 24 h; method in brief: as §1
MDA-MB-231 = experiment: Cytotoxicity against human MDA-MB-231 cells assessed as cell growth inhibition after 24 hrs by MTT assay; type: functional, cell-based; conditions: MDA-MB-231, 24 h; method in brief: as §1
PC-3 = experiment: Cytotoxicity against human PC3 cells assessed as cell growth inhibition after 24 hrs by MTT assay; type: functional, cell-based; conditions: PC-3, 24 h; method in brief: as §1
HeLa = experiment: Cytotoxicity against human HeLa cells assessed as cell growth inhibition after 24 hrs by MTT assay; type: functional, cell-based; method in brief: as §1

Row | SMILES | IC50 (RWPE-1) [µM] | IC50 (K562) [µM] | IC50 (MCF7) [µM] | IC50 (DU-145) [µM] | IC50 (MDA-MB-231) [µM] | IC50 (PC-3) [µM] | IC50 (HeLa) [µM]
1 | Oc1cc2c(cc1O)[C@@H]1C[C@H](O)C[C@@H](c3ccccc3)N1CC2 | > 20 | > 20 | > 20 | > 20 | > 20 | > 20 | > 20
2 | C[C@@H]1C[C@@H](O)C[C@H]2c3cc(OCc4ccccc4)c(OCc4ccccc4)cc3CCN12 | 1.84 | 1.52 | 2.2 | 2.18 | 1.15 | 2.81 | 2.66
3 | C[C@@H]1C[C@@H](O)C[C@H]2c3cc(OCc4cc(F)cc(F)c4)c(OCc4cc(F)cc(F)c4)cc3CCN12 | 4.42 | 1.89 | 1.71 | 1.88 | 2.11 | 1.35 | 1.96
4 | O[C@H]1C[C@@H](c2ccccc2)N2CCc3cc(OCc4ccccc4)ccc3[C@@H]2C1 | > 20 | > 20 | > 20 | > 20 | > 20 | > 20 | > 20
5 | COc1ccc([C@@H]2C[C@@H](O)C[C@H]3c4cc(OCc5cc(F)cc(F)c5)c(OCc5cc(F)cc(F)c5)cc4CCN23)cc1OC | 2.24 | 3.92 | 3.52 | 3.96 | 1.3 | 1.71 | 4.67
6 | Oc1cc2c(cc1O)[C@@H]1C[C@@H](O)C[C@@H](c3ccccc3)N1CC2 | > 20 | > 20 | > 20 | > 20 | > 20 | > 20 | > 20
7 | CCCCCCCCCCCCCCCCOc1cc2c(cc1OCCCCCCCCCCCCCCCC)[C@@H]1C[C@H](O)C[C@@H](C)N1CC2 | > 20 | > 20 | > 20 | > 20 | > 20 | > 20 | > 20
8 | O=C1C[C@@H](c2ccccc2)N2CCc3cc4c(cc3[C@@H]2C1)OCO4 (relative stereo) | > 20 | > 20 | > 20 | > 20 | > 20 | > 20 | > 20
9 | O[C@H]1C[C@@H](c2ccccc2)N2CCc3ccccc3[C@@H]2C1 | > 20 | > 20 | > 20 | > 20 | > 20 | > 20 | > 20
10 | c1ccc(COc2cc3c(cc2OCc2ccccc2)[C@@H]2CCC[C@@H](c4ccccc4)N2CC3)cc1 | > 20 | > 20 | > 20 | > 20 | > 20 | > 20 | > 20
11 | CCC[C@@H]1CC(=O)C/C=C(/CC)[C@H]2c3cc(OCc4ccccc4)c(OCc4ccccc4)cc3CCN12 (relative stereo) | > 20 | > 20 | > 20 | > 20 | > 20 | > 20 | > 20
12 | C[C@@H]1CC(=O)C[C@H]2c3cc4c(cc3CCN12)OCO4 (relative stereo) | > 20 | > 20 | > 20 | > 20 | > 20 | > 20 | > 20
13 | COc1cc([C@@H]2C[C@@H](O)C[C@H]3c4cc(OCc5ccccc5)c(OCc5ccccc5)cc4CCN23)cc(OC)c1OC | > 20 | > 20 | > 20 | > 20 | > 20 | > 20 | > 20
14 | C[C@@H]1C[C@@H](O)C[C@H]2c3cc4c(cc3CCN12)OCO4 | > 20 | > 20 | > 20 | > 20 | > 20 | > 20 | > 20
15 | C[C@@H]1C[C@@](C)(O)C[C@H]2c3cc(OCc4cc(F)cc(F)c4)c(OCc4cc(F)cc(F)c4)cc3CCN12 | 4.45 | 1.13 | 1.98 | 1.33 | 2.81 | 1.29 | 1.29
16 | O[C@H]1C[C@@H](c2ccccc2)N2CCc3cc4c(cc3[C@@H]2C1)OCO4 | > 20 | > 20 | > 20 | > 20 | > 20 | > 20 | > 20
17 | COc1cc([C@@H]2CC(=O)C[C@H]3c4cc(OCc5ccccc5)c(OCc5ccccc5)cc4CCN23)cc(OC)c1OC (relative stereo) | > 20 | > 20 | > 20 | > 20 | > 20 | > 20 | > 20
